# An excerpt weighted towards active compounds, which were near 1.8% of everything screened.
# TAG inh – inhibitors of triacylglycerol accumulation, primary screen, cell-based, uHTS, fluorescence, H9c2; H9c2 cells, Nile Red lipid (TAG) fluorescence; cells loaded with 200 µM oleic acid; inhibition, % at 12.5 µM; 230,000 tested, 0.66% active;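 active means pattern-corrected inhibition of lipid staining of at least 50% with the nuclear-stain viability signal not falling by more than 50%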
# Hep lipid drop – inhibitors of hepatocyte lipid droplet formation, primary screen, imaging, high-throughput imaging, BODIPY stain; AML12 mouse hepatocytes, oleate lipid droplets; 240,000 tested, 0.4% active; inhibition, % at 6.5 µM; AID 1656, 2009;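 active means lipid droplet intensity inhibited by at least 50%, with more than 500 cells counted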
#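 Assay system: AML12 mouse liver cells | Compound dosing: One dose, 6.5 µM compound | Read-out basis: Droplet intensity reduction, % inhibition | Measured by: Fluorescence imaging, 20x objective, two fields per well | Schedule: Overnight treatment with compound plus oleate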
# 697 NFkB inh – inhibitors of PMA/ionomycin-induced NF-kB reporter, 697 cells, primary screen, B-cell NF-kB inhibitor project, cell-based, luminescence, uHTS; 330,000 tested, 0.33% active; inhibition, % at 4 µM; 697 B-cell NF-kB luciferase reporter, 16 h; in the data active means inhibition above about 35%
# iPSC survival up – enhancers of single-cell hiPSC survival, primary screen, ATPlite luminescence | 100% = ROCK inhibitor wells, 0% = DMSO | survival enhancement, % at 20 µM | 360,000 tested, 0.044% active | AID 602274, 2012; in the data active means survival enhancement above about 18%;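 further: cells exposed to compounds for 16 hours before the ATP read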
# Jurkat NFkB inh – inhibitors of induced NF-kB luciferase reporter, primary screen, TCR NF-kB activation inhibitor project, cell-based, luminescence, uHTS | inhibition, % at 4 µM | Jurkat, PMA/ionomycin-induced NF-kB luciferase reporter | 330,000 tested, 0.53% active; in the data active means inhibition above about 50%
# Gli-Sufu block – Gli-Sufu pathway antagonists, primary screen, luciferase luminescence, Sufu-KO-LIGHT cells, uHTS; 340,000 tested, 0.74% active; Sufu-KO-LIGHT fibroblasts, Gli luciferase reporter luminescence; inhibition, % at 5 µM;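 active means inhibition above about 55%, limit read from the data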
# Lipid drop inh – hepatocyte lipid droplet accumulation inhibitors, confirmation, imaging, AML12 mouse hepatocytes, single concentration, high-content. shares compounds with Hep lipid drop. BODIPY lipid droplet imaging; droplets induced with 100 µM oleic acid. inhibition, % at 5.2 µM. 870 tested, 65% active. AID 463183, 2010;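 active means inhibition of lipid droplet metric at least 50%, with more than 300 cells in each of four replicates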
# AML12 tox img – AML12 hepatocyte cytotoxicity, counter-screen for hepatic lipid droplet formation project, imaging, DAPI nuclear morphology imaging; AID 463200, 2010; shares compounds with Hep lipid drop; 870 tested, 3% active; z-score at 5 µM; AML12 mouse hepatocytes; hits give high values; cells fed 100 µM oleate overnight; in the data active means z-score above about 6.3;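 further: compound exposure lasted overnight at 37 °C before fixation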
# AML12 tox conf – AML12 hepatocyte cytotoxicity, confirmation, cytotoxicity control for hepatic lipid droplet formation project, cell-based, single concentration; shares compounds with Hep lipid drop; AML12 mouse hepatocyte viability, ATP luminescence; cells loaded with 100 µM oleic acid; cytotoxicity, % at 50 µM; 530 tested, under 10 active; AID 463219, 2010;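 active means cytotoxicity above 50% in each of four replicates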;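 further: compound exposure lasted overnight at 37 °C before the ATP read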
# Hits are given with their value; – = inactive; · = not tested or not shown.
SMILES,TAG inh,Hep lipid drop,697 NFkB inh,iPSC survival up,Jurkat NFkB inh,Gli-Sufu block,Lipid drop inh,AML12 tox img,others
COc1ccc([C@H]2C[C@H](O)[C@@H](n3cc(C4CC4)nn3)CN2C(=O)C2CCCCC2)cc1,–,·,·,–,·,·,·,·,
COc1ccc(CC(=O)NNC(=O)c2nn(Cc3ccccc3)c(=O)c3ccccc23)cc1OC,–,–,–,–,–,–,·,·,
CC1CCC(C(C)C)C(OC(=O)COC(=O)c2ccc(N)cc2)C1 (stereo unspecified),–,–,–,–,–,–,·,·,
Cc1ccc2[nH]c(C)c(CC(=O)NCc3ccccc3)c2c1,·,71.8,–,–,–,–,68.2,–,AML12 tox conf=–
CC(=O)c1cccc(N=Nc2c(-c3ccccc3)[nH]n(-c3ccccc3)c2=O)c1,·,101,–,–,–,–,110,–,AML12 tox conf=–
Cc1ccc(C(C(=O)NC(C)(C)C)N(Cc2ccco2)C(=O)CCC(=O)Nc2ccccn2)cc1 (stereo unspecified),·,50,–,–,–,–,–,–,
OCC[C@@H]1C[C@@H](O)[C@H](O)[C@@]2(CCc3ccccc3CO2)O1,–,–,–,–,–,–,·,·,
COc1ccc(CN(C)C(=O)CNC(=O)Cc2cccc3ccccc23)c(OC)c1OC,–,53,–,–,–,–,82,–,AML12 tox conf=–
Cc1ccc2nc(C)c3c(c2c1)N(c1ccc(F)cc1)CC3,–,–,–,–,–,–,·,·,
Cc1cc(C(=O)Nc2ccc3nc(C)sc3c2)c2ccccc2n1,–,–,–,–,–,–,·,·,
O=C(NNC(=O)c1csc(N2CCOCC2)n1)c1cccnc1,–,·,–,–,–,–,·,·,
COC(=O)[C@]1(Cc2ccccc2)N[C@H](CN(C)C(=O)Nc2ccc(OC)cc2)[C@@H]2C(=O)N(C)C(=O)[C@@H]21,–,·,–,–,–,–,·,·,
Cc1nc2nc(C(F)(F)F)[nH]c2nc1C,–,·,·,–,·,·,·,·,
O=C(CN1CCC(C(=O)c2ccc(F)cc2)CC1)Nc1ccccc1Cl,·,–,–,–,–,–,·,·,
Cc1nc(Nc2ccc(O)cc2)c2c3c(sc2n1)CCCC3,–,60.3,–,–,–,–,75.2,–,
COc1cc(C(=O)NC2CC3CCCC(C2)N3Cc2ccccc2)cc(OC)c1OC (stereo unspecified),–,–,–,–,–,–,·,·,
Nn1cnnc1SCC(=O)Nc1ccc(C2CCCCC2)cc1,·,·,–,–,–,–,·,·,
CCn1cc(C(=O)N(C)c2ccc(OC)cc2)c2cc(OC)c(OC)cc2c1=O,·,68.4,–,–,–,–,–,–,
CC(=O)OCC(=O)[C@@]1(O)CC[C@H]2[C@@H]3CCC4=CC(=O)CC[C@]4(C)[C@H]3[C@@H](O)C[C@@]21C,–,50,–,–,–,–,–,–,
CC1CC(C)CN(C(=O)CSCC(=O)Nc2nc(-c3cccs3)cs2)C1 (stereo unspecified),–,56,–,–,–,–,108,–,AML12 tox conf=–
O=C(c1ccc([N+](=O)[O-])cc1)N(Cc1ccc(Cl)cc1Cl)N1C(=O)CCCC1=O,·,–,–,–,–,–,·,·,
CCc1ccccc1Nc1nc(N)nc(COC(=O)c2c(C)noc2C)n1,–,·,–,–,–,–,·,·,
COc1ccc(C(=O)CCC(=O)NCCc2c[nH]c3ccccc23)cc1OC,·,123.8,–,–,–,–,98.7,–,AML12 tox conf=–
CCN(CC)C(=O)CC(c1ccc(OC)cc1)c1c(OC)cc(OC)c2ccc(=O)oc12 (stereo unspecified),–,64,–,–,–,–,–,–,
O=C(Nc1ccc(Cl)cc1)c1nc[nH]c1C(=O)Nc1ccccc1F,–,·,·,–,·,·,·,·,
SMILES,TAG inh,Hep lipid drop,697 NFkB inh,iPSC survival up,Jurkat NFkB inh,Gli-Sufu block,Lipid drop inh,AML12 tox img,others
Cc1cccc2sc(NC(=O)CN(C)S(=O)(=O)c3cccs3)nc12,–,56,–,–,–,–,95,–,AML12 tox conf=–
CC(C)C(=O)N(Nc1nc2ccccc2s1)C(=O)C(C)C,·,72.0,–,–,–,–,70.0,–,AML12 tox conf=–
CCN(CC)S(=O)(=O)c1ccc(C(=O)NCc2ccc3[nH]c4c(c3c2)CCCC4)cc1,–,85.4,–,–,–,–,90.4,–,AML12 tox conf=–
O=C(/C=C/c1c(Cl)nc2ccccn12)Nc1ccc(F)cc1,–,–,–,–,–,–,·,·,
Cc1c(S(=O)(=O)c2ccccn2)c(N)n(Cc2ccccc2)c1C,–,60.9,–,–,–,–,–,–,
O=C(Cc1cccc(NC(=O)C2CCN(C(=O)C3CCCCC3)CC2)c1)Nc1cccc(C(=O)N2CCCCC2)c1,–,·,·,–,·,–,·,·,
CCc1c(C#N)c(SCCC(=O)Nc2cccc(OC)c2)nc2c1C(=O)CC(C)(C)C2,–,58.5,–,–,–,–,101.4,–,AML12 tox conf=–
CCOc1cc2[nH]c(=O)n(CCCC(=O)N(C)Cc3ccccc3)c(=O)c2cc1OCC,–,70,–,–,–,–,107,–,AML12 tox conf=–
COc1ccc(S(=O)(=O)N2CCOCC2)cc1NC(=O)c1ccccc1C,–,51.2,–,–,–,–,–,–,
CCCCOc1ccc(-c2ncc([N+](=O)[O-])cn2)cc1,–,51,–,–,–,–,–,–,
O=C(O)CC1(CC(=O)NCc2ccc(C(F)(F)F)cc2)CCCCC1,–,–,–,–,–,–,·,·,
O=C1CC(/C=C/c2ccccc2)(C(=O)NC2CCCC2)N1c1ccc(S(=O)(=O)N2CCCC2)cc1 (stereo unspecified),·,90,–,–,–,–,84,–,
FC(F)(F)c1cc(C(F)(F)F)c2ccc(N3CCN(c4ccc(Cl)cc4)CC3)nc2n1,·,·,–,–,–,–,·,·,
Cc1ccc(S(=O)(=O)N(C)C)cc1NC(=O)CN1C(=O)NC(Cc2ccccc2)C1=O (stereo unspecified),–,·,–,–,–,–,·,·,

# Source: PubChem
